Most compounds without a hit are left out; they make up all but 1.8% or so of the library.
CASP6 VEID inh: caspase-6 (human) enzyme inhibition | AID 686996 | 350,000 tested, 0.53% active | inhibition, % at 12.5 µM | purified caspase-6, Z-VEID-R110 cleavage fluorescence;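 active means mean inhibition across replicates at least about 35%, with every replicate also reaching that limit, limit read from the data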;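 further: 0% = median of neutral control wells and 100% = no fluorescence left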
NSD2 HMT inh: inhibitors of human histone methyltransferase NSD2; inhibition, % at 12.5 µM; O96028; 310,000 tested, 0.54% active; NSD2 peptide methylation, AlphaScreen, 120 min; in the data active means inhibition above about 50%
MBD2 DNA inh: blocks human MBD2 binding to methylated DNA; TR-FRET, MBD2 binding to methylated oligonucleotide; inhibition, % at 4.4 µM; 370,000 tested, 0.31% active; AID 686964; in the data active means inhibition above about 13%
Target sequence (Q9UBB5 whole entry, looked up): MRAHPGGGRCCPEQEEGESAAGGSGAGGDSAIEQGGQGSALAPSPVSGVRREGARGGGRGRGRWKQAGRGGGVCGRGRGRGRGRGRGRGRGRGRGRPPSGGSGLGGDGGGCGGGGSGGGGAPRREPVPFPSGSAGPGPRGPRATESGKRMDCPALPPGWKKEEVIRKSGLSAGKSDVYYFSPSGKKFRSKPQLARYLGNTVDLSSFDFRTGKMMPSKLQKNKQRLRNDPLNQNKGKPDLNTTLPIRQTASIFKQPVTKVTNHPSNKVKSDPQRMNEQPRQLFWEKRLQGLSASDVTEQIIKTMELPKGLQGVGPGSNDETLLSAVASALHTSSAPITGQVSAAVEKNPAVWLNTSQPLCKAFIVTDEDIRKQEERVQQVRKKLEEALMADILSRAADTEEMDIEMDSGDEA
LEDGF integ inh: blocks HIV-1 LEDGF/p75-dependent DNA integration. AID 743269. TR-FRET IN-LEDGF/p75 DNA integration, Eu/Cy5. 370,000 tested, 0.64% active. inhibition, % at 3.7 µM;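 active means inhibition above the screen-wide mean plus 3 SD, cut at about 13% in these data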;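 further: signal is the Cy5 over europium emission ratio at 671 and 618 nm; 0% = plate median of compound wells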
TDP2 absorb: TDP2 (human) inhibition, absorbance primary screen | 370,000 tested, 0.34% active | O95551 | AID 720702 | inhibition, % at 12.8 µM | recombinant TDP2, T5PNP hydrolysis, p-nitrophenol absorbance 415 nm;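 active means inhibition above the mean of all tested compounds plus 3 SD, set per campaign, cut at about 25% in these data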;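 further: 0% = DMSO with enzyme and 100% = buffer with substrate but no TDP2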
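Assay system: Recombinant human TDP2 | Quantity: 120 nM TDP2 per well | Incubation: 2 h at 37 °C | Signal: Epi absorbance | Evaluation: Percent inhibition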
UHRF1 MBD2 ctr: UHRF1 methyl-DNA binding inhibition; UHRF1 binding to methylated oligo, TR-FRET; inhibition, % at 4.4 µM; 370,000 tested, 0.75% active; AID 687016; in the data active means inhibition above about 21%;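 further: UHRF1 SRA domain binding a hemimethylated CpG hairpin DNA probe; 0% = median of test compound wells and 100% = reference inhibitor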
Alpha artifact: AlphaScreen assay artifact in NSD2 counter-screen | AlphaScreen artifact counterscreen, preloaded methylated H4 peptide | shares compounds with NSD2 HMT inh | AID 1053174 | AC35, µM (titrated, usually from 10 µM), for inactives: at the top dose activity change, negative = signal loss | 1,500 tested, 9.4% active; call rule not given here
* = called active by the depositor.

How did Fc1ccc(Cn2nnnc2C(c2ccc(Cl)cc2)N2CC=C(c3ccc(F)cc3)CC2)cc1 (centres undefined) do in these assays?
CASP6 VEID inh: -1; NSD2 HMT inh: 51*; MBD2 DNA inh: 5; LEDGF integ inh: -2; TDP2 absorb: 5; UHRF1 MBD2 ctr: 1; Alpha artifact: -1%

What do the screens show for `COC(=O)[C@@H]1[C@@H](CO)[C@@H]2Cn3c(ccc(C4=CCCC4)c3=O)[C@H]1N2Cc1ccccn1`?
CASP6 VEID inh: -1

What do the screens show for `COC(=O)[C@@H]1[C@@H](CO)[C@@H]2Cn3c(ccc(C4=CCCCC4)c3=O)[C@H]1N2Cc1ccccc1OC`?
CASP6 VEID inh: 1

How did COC(=O)c1nc(-c2ccc3c(n2)C(=O)C(N)=C(OC)C3=O)c(N)c(-c2ccc(OC)c(OC)c2O)c1C do in these assays?
CASP6 VEID inh: 54*; NSD2 HMT inh: 55*; MBD2 DNA inh: -7; LEDGF integ inh: 4; TDP2 absorb: 6; UHRF1 MBD2 ctr: -2; Alpha artifact: -2%

What do the screens show for `COC(=O)[C@H]1[C@H](CO)[C@H]2Cn3c(ccc(/C=C/c4ccccc4)c3=O)[C@@H]1N2Cc1ccccc1F`?
CASP6 VEID inh: -4

What do the screens show for `C[C@H]1CCCC(=O)CCC/C=C/c2cc(O)cc(O)c2C(=O)O1`?
CASP6 VEID inh: -1; MBD2 DNA inh: -8; LEDGF integ inh: 4; TDP2 absorb: -12; UHRF1 MBD2 ctr: -2

How did O=C(c1cc2ccccc2oc1=O)N1CCC2(CC1)OCCO2 do in these assays?
NSD2 HMT inh: 65*; MBD2 DNA inh: 4; LEDGF integ inh: -3; TDP2 absorb: 0; UHRF1 MBD2 ctr: 6; Alpha artifact: -4%

What do the screens show for `CC(C)CC#Cc1ccc([C@@H]2[C@H](CO)N3CCCCN(C(=O)Cc4ccccn4)C[C@@H]23)cc1`?
CASP6 VEID inh: -6

Results for Cc1ccc(OCC(=O)Nc2ccc(Cl)cc2C(=O)c2ccccc2)cc1 ?
NSD2 HMT inh: 4; MBD2 DNA inh: 0; LEDGF integ inh: -2; TDP2 absorb: -2; UHRF1 MBD2 ctr: 4

Results for CCn1nc(/C=C/c2ccccc2)nc2c(=O)n(C)c(=O)nc1-2 ?
NSD2 HMT inh: active; MBD2 DNA inh: 5; LEDGF integ inh: -35; TDP2 absorb: 79*; UHRF1 MBD2 ctr: 7; Alpha artifact: -1%

What do the screens show for `CC(=O)N1[C@@H]2c3ccc(-c4cccc(C(=O)N(C)C)c4)c(=O)n3C[C@H]1[C@H](CO)[C@H]2C(=O)O`?
CASP6 VEID inh: 0

How did CCCCCn1c(N)c(C(=O)NCc2cccs2)c2nc3ccccc3nc21 do in these assays?
NSD2 HMT inh: 83*; MBD2 DNA inh: -3; LEDGF integ inh: 1; TDP2 absorb: -10; UHRF1 MBD2 ctr: -3; Alpha artifact: 4%

How did CCCCNC(=O)c1c(N)n(Cc2ccc3c(c2)OCO3)c2nc3ccccc3nc12 do in these assays?
CASP6 VEID inh: -1; NSD2 HMT inh: 68*; MBD2 DNA inh: -3; LEDGF integ inh: 0; TDP2 absorb: 19; UHRF1 MBD2 ctr: -3; Alpha artifact: -6%

What do the screens show for `O=C(Cc1ccncc1)N1CCCCN2[C@H](CO)[C@@H](c3ccc(C#CC4(O)CCCC4)cc3)[C@@H]2C1`?
CASP6 VEID inh: 13

What do the screens show for `Cn1c(=O)[nH]c2nncnc2c1=O`?
CASP6 VEID inh: 43*; NSD2 HMT inh: 54*; MBD2 DNA inh: 1; LEDGF integ inh: 4; TDP2 absorb: 23; UHRF1 MBD2 ctr: -10; Alpha artifact: -3%

Results for CCCCn1c(N)c(C(=O)OCC2CCCO2)c2nc3ccccc3nc21 (centres undefined) ?
CASP6 VEID inh: 9; NSD2 HMT inh: 83*; Alpha artifact: 1%

How did O=C1NC(=O)N(c2ccccc2)C(=O)/C1=C/c1ccoc1 do in these assays?
NSD2 HMT inh: 51*; MBD2 DNA inh: 8; LEDGF integ inh: 9; TDP2 absorb: 8; UHRF1 MBD2 ctr: 3; Alpha artifact: -6%

Results for COc1cc(O)cc2c1C(=O)OC(C)CCCC(=O)CCC/C=C\2 (centres undefined) ?
CASP6 VEID inh: 3; NSD2 HMT inh: 54*; MBD2 DNA inh: -1; LEDGF integ inh: -2; TDP2 absorb: -6; UHRF1 MBD2 ctr: 4; Alpha artifact: -1%

What do the screens show for `CCN(CC)c1ccc(N=Cc2c(O)n(-c3ccccc3)c(=O)[nH]c2=O)cc1`?
CASP6 VEID inh: -1; NSD2 HMT inh: 24; MBD2 DNA inh: -4; LEDGF integ inh: 12; TDP2 absorb: 1; UHRF1 MBD2 ctr: 3
